How the values were obtained:
[1] = target: T1, N-terminal Xaa-Pro-Lys N-methyltransferase 1 (Homo sapiens, UniProt Q9BV86); test: Inhibition of recombinant human full-length His6-tagged NTMT1 (1 to 222 residues) expressed in Escherichia coli BL21-CodonPlus(DE3)-RIL competent cells pre-incubated for 10 mins in presence of SAM and SAHH before RCC1-6 addition and measured after 15 mins by fluorescence based SAHH-coupled assay
T1 sequence (Q9BV86 whole entry): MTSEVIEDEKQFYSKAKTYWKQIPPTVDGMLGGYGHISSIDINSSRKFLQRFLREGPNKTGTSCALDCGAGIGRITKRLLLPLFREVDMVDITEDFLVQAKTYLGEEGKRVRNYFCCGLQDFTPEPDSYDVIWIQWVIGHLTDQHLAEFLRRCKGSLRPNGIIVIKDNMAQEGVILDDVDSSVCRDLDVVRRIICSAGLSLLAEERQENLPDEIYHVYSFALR
In short: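 Pre-incubated 10 min at 37 °C, then started with RCC1-6 (10 µL of 50 µM stock in 100 µL). Line 11 screened at 30 µM; line 12 used 0–100 µM three-fold series, four-parameter fit. Triplicate.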

Homo sapiens [2] = species: Homo sapiens; test: Selectivity for human NTMT1 over human ASH1L at 100 uM
In short: (§1)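 Panel of 41 PKMTs, PRMTs, DNMTs and NTMT1/2, tested at 100 µM compound in duplicate (n=2).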

[3] = target: N-terminal Xaa-Pro-Lys N-methyltransferase 2 (Homo sapiens, UniProt Q5VVY1); test: Binding affinity to recombinant human full-length His6-tagged NTMT2 by ITC assay
In short: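 ITC at 25 °C. Purified protein (NTMT1 for line 1, NTMT2 for line 2) in 20 mM Tris-HCl pH 7.5, 150 mM NaCl, 0.5 mM TCEP at 30–50 µM final. Compound at 0.5–1 mM in the same buffer, titrated in as 26 injections of 10 µl, 180 s apart, reference power 15 µcal/sec.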

Homo sapiens [4] = species: Homo sapiens; test: Selectivity for human NTMT1 over human DNMT3b/3L at 100 uM; in short: as §1
Homo sapiens [5] = species: Homo sapiens; test: Selectivity for human NTMT1 over human EZH2 complex at 100 uM; in short: as §1
Homo sapiens [6] = species: Homo sapiens; test: Selectivity for human NTMT1 over human EZH2 complex Y641F mutant at 100 uM; in short: as §1
Homo sapiens [7] = species: Homo sapiens; test: Selectivity for human NTMT1 over human G9a at 100 uM; in short: as §1
Homo sapiens [8] = species: Homo sapiens; test: Selectivity for human NTMT1 over human GLP at 100 uM; in short: as §1
Homo sapiens [9] = species: Homo sapiens; test: Selectivity for human NTMT1 over human MLL2 complex at 100 uM; in short: as §1
Homo sapiens [10] = species: Homo sapiens; test: Selectivity for human NTMT1 over human MLL3 complex at 100 uM; in short: as §1
Homo sapiens [11] = species: Homo sapiens; test: Selectivity for human NTMT1 over human MLL4 complex at 100 uM; in short: as §1
Homo sapiens [12] = species: Homo sapiens; test: Selectivity for human NTMT1 over human NSD1 at 100 uM; in short: as §1
Homo sapiens [13] = species: Homo sapiens; test: Selectivity for human NTMT1 over human NSD2 at 100 uM; in short: as §1
Homo sapiens [14] = species: Homo sapiens; test: Selectivity for human NTMT1 over human PRDMT1 at 100 uM; in short: as §1
Homo sapiens [15] = species: Homo sapiens; test: Selectivity for human NTMT1 over human PRDMT5/MEP50 complex at 100 uM; in short: as §1
Homo sapiens [16] = species: Homo sapiens; test: Selectivity for human NTMT1 over human PRDMT6 at 100 uM; in short: as §1
Homo sapiens [17] = species: Homo sapiens; test: Selectivity for human NTMT1 over human PRDMT8 at 100 uM; in short: as §1
Homo sapiens [18] = species: Homo sapiens; test: Selectivity for human NTMT1 over human SET7/9 at 100 uM; in short: as §1
Homo sapiens [19] = species: Homo sapiens; test: Selectivity for human NTMT1 over human SET8 at 100 uM; in short: as §1
Homo sapiens [20] = species: Homo sapiens; test: Selectivity for human NTMT1 over human SETD2 at 100 uM; in short: as §1
Homo sapiens [21] = species: Homo sapiens; test: Selectivity for human NTMT1 over human SMYD1 at 100 uM; in short: as §1
Homo sapiens [22] = species: Homo sapiens; test: Selectivity for human NTMT1 over human SUV39H1 at 100 uM
In short: (§2)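 Single-point panel screen against 41 PKMTs, PRMTs, DNMTs and NTMT1/2. Each compound was tested at 100 µM, in duplicate (n=2).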

Homo sapiens [23] = species: Homo sapiens; test: Selectivity for human NTMT1 over human SUV39H at 100 uM; in short: as §1
Homo sapiens [24] = species: Homo sapiens; test: Selectivity for human NTMT2 over human DNMT1 at 100 uM; in short: as §2
Homo sapiens [25] = species: Homo sapiens; test: Selectivity for human NTMT2 over human DNMT3a at 100 uM; in short: as §2
Homo sapiens [26] = species: Homo sapiens; test: Selectivity for human NTMT2 over human DNMT3b/3L at 100 uM; in short: as §2
Homo sapiens [27] = species: Homo sapiens; test: Selectivity for human NTMT2 over human DOT1L at 100 uM; in short: as §2
Homo sapiens [28] = species: Homo sapiens; test: Selectivity for human NTMT2 over human EZH1 complex at 100 uM; in short: as §2
Homo sapiens [29] = species: Homo sapiens; test: Selectivity for human NTMT2 over human EZH2 complex at 100 uM; in short: as §2
Homo sapiens [30] = species: Homo sapiens; test: Selectivity for human NTMT2 over human G9a at 100 uM; in short: as §2
Homo sapiens [31] = species: Homo sapiens; test: Selectivity for human NTMT2 over GST-tagged human METTL21A at 100 uM; in short: as §2
Homo sapiens [32] = species: Homo sapiens; test: Selectivity for human NTMT2 over human MLL2 complex at 100 uM; in short: as §2
Homo sapiens [33] = species: Homo sapiens; test: Selectivity for human NTMT2 over human MLL4 complex at 100 uM; in short: as §2
Homo sapiens [34] = species: Homo sapiens; test: Selectivity for human NTMT2 over human NSD1 at 100 uM; in short: as §2
Homo sapiens [35] = species: Homo sapiens; test: Selectivity for human NTMT2 over human NSD2 at 100 uM; in short: as §2
Homo sapiens [36] = species: Homo sapiens; test: Selectivity for human NTMT2 over human NSD2 E1099K mutant at 100 uM; in short: as §2
Homo sapiens [37] = species: Homo sapiens; test: Selectivity for human NTMT2 over human NSD3 at 100 uM; in short: as §2
Homo sapiens [38] = species: Homo sapiens; test: Selectivity for human NTMT2 over human PRDMT1 at 100 uM; in short: as §2
Homo sapiens [39] = species: Homo sapiens; test: Selectivity for human NTMT2 over human PRDMT3 at 100 uM; in short: as §2
Homo sapiens [40] = species: Homo sapiens; test: Selectivity for human NTMT2 over human PRDMT4 at 100 uM; in short: as §2
Homo sapiens [41] = species: Homo sapiens; test: Selectivity for human NTMT2 over human PRDMT5/MEP50 complex at 100 uM; in short: as §2
Homo sapiens [42] = species: Homo sapiens; test: Selectivity for human NTMT2 over human PRDMT6 at 100 uM; in short: as §2
Homo sapiens [43] = species: Homo sapiens; test: Selectivity for human NTMT2 over human PRDMT7 at 100 uM; in short: as §2
Homo sapiens [44] = species: Homo sapiens; test: Selectivity for human NTMT2 over human SET1b complex at 100 uM; in short: as §2
Homo sapiens [45] = species: Homo sapiens; test: Selectivity for human NTMT2 over human SET8 at 100 uM; in short: as §2
Homo sapiens [46] = species: Homo sapiens; test: Selectivity for human NTMT2 over human SETD2 at 100 uM; in short: as §2
Homo sapiens [47] = species: Homo sapiens; test: Selectivity for human NTMT2 over human SMYD1 at 100 uM; in short: as §2
Homo sapiens [48] = species: Homo sapiens; test: Selectivity for human NTMT2 over human SMYD2 at 100 uM; in short: as §2
Homo sapiens [49] = species: Homo sapiens; test: Selectivity for human NTMT2 over human SUV39H at 100 uM; in short: as §2
Homo sapiens [50] = species: Homo sapiens; test: Selectivity for human NTMT2 over human SUV420H1TV2 at 100 uM; in short: as §2

Sequence of N-terminal Xaa-Pro-Lys N-methyltransferase 2 (Q5VVY1 whole entry): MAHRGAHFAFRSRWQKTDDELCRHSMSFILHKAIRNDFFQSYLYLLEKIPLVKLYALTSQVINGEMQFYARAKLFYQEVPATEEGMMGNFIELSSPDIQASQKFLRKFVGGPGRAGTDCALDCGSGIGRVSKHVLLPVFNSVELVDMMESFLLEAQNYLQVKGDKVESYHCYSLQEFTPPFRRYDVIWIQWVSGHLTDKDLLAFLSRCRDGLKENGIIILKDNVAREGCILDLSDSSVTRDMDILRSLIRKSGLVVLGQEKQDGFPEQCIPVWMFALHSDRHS

N=C(N)NCCC[C@H](NC(=O)[C@H](CCCCN)NC(=O)[C@@H]1CCCN1C(=O)Cc1ccc(O)cc1)C(N)=O
890 nM: IC50 [1]
3700 nM: Kd [3]
> 100: Selectivity ratio (Homo sapiens [2]) | Selectivity ratio (Homo sapiens [4]) | Selectivity ratio (Homo sapiens [5]) | Selectivity ratio (Homo sapiens [6]) | Selectivity ratio (Homo sapiens [7]) | Selectivity ratio (Homo sapiens [8]) | Selectivity ratio (Homo sapiens [9]) | Selectivity ratio (Homo sapiens [10]) | Selectivity ratio (Homo sapiens [11]) | Selectivity ratio (Homo sapiens [12]) | Selectivity ratio (Homo sapiens [13]) | Selectivity ratio (Homo sapiens [14]) | Selectivity ratio (Homo sapiens [15]) | Selectivity ratio (Homo sapiens [16]) | Selectivity ratio (Homo sapiens [17]) | Selectivity ratio (Homo sapiens [18]) | Selectivity ratio (Homo sapiens [19]) | Selectivity ratio (Homo sapiens [20]) | Selectivity ratio (Homo sapiens [21]) | Selectivity ratio (Homo sapiens [22]) | Selectivity ratio (Homo sapiens [23]) | Selectivity ratio (Homo sapiens [24]) | Selectivity ratio (Homo sapiens [25]) | Selectivity ratio (Homo sapiens [26]) | Selectivity ratio (Homo sapiens [27]) | Selectivity ratio (Homo sapiens [28]) | Selectivity ratio (Homo sapiens [29]) | Selectivity ratio (Homo sapiens [30]) | Selectivity ratio (Homo sapiens [31]) | Selectivity ratio (Homo sapiens [32]) | Selectivity ratio (Homo sapiens [33]) | Selectivity ratio (Homo sapiens [34]) | Selectivity ratio (Homo sapiens [35]) | Selectivity ratio (Homo sapiens [36]) | Selectivity ratio (Homo sapiens [37]) | Selectivity ratio (Homo sapiens [38]) | Selectivity ratio (Homo sapiens [39]) | Selectivity ratio (Homo sapiens [40]) | Selectivity ratio (Homo sapiens [41]) | Selectivity ratio (Homo sapiens [42]) | Selectivity ratio (Homo sapiens [43]) | Selectivity ratio (Homo sapiens [44]) | Selectivity ratio (Homo sapiens [45]) | Selectivity ratio (Homo sapiens [46]) | Selectivity ratio (Homo sapiens [47]) | Selectivity ratio (Homo sapiens [48]) | Selectivity ratio (Homo sapiens [49]) | Selectivity ratio (Homo sapiens [50])

From ChEMBL document CHEMBL4725283, “Selective Peptidomimetic Inhibitors of NTMT1/2: Rational Design, Synthesis, Characterization, and Crystallographic Studies” (J Med Chem, 2020)
